Measurements published in ChEMBL document CHEMBL5230169, “QSAR, structure-based pharmacophore modelling and biological evaluation of novel platelet ADP receptor (P2Y12) antagonist” (RSC Med Chem, 2023).

Legend:
Type in all cases: cell-based
[1] = target: P2Y purinoceptor 12 (Homo sapiens) (UniProt Q9H244); assay: Antagonist activity at P2Y12 receptor in human blood platelets assessed as inhibition of ADP-induced platelet aggregation at 10 uM compound preincubated with blood for 5 mins prior to ADP addition by electrode aggregometry assay; details: filed as antagonist
P2Y purinoceptor 12 (Homo sapiens), sequence (Q9H244 whole entry): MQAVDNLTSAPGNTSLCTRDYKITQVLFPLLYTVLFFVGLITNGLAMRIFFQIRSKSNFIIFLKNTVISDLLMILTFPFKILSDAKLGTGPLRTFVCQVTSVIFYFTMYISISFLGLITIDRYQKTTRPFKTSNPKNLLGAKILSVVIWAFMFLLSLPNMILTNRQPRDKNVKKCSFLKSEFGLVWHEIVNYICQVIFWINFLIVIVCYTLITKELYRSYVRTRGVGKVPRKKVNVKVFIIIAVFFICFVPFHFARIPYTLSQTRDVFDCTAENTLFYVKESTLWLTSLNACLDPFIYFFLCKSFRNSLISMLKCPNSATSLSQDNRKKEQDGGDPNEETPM
Method in brief: (§1)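 Fresh hirudin-anticoagulated human whole blood from volunteers free of medication for seven days, tested within two hours of venepuncture. 300 μL blood mixed with 300 μL pre-warmed isotonic saline containing compound (0, 0.1, 1, 10 or 100 μM final) or vehicle (1% DMSO final). Incubated 5 min at 37 °C, then 20 μL 0.2 mM ADP added.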

[2] = target: P2Y purinoceptor 12 (Homo sapiens) (UniProt Q9H244); assay: Antagonist activity at P2Y12 receptor in human blood platelets assessed as inhibition of ADP-induced platelet aggregation at 1 uM compound preincubated with blood for 5 mins prior to ADP addition by electrode aggregometry assay; method in brief: as §1
[3] = target: P2Y purinoceptor 12 (Homo sapiens) (UniProt Q9H244); assay: Antagonist activity at P2Y12 receptor in human blood platelets assessed as inhibition of ADP-induced platelet aggregation at 0.1 uM compound preincubated with blood for 5 mins prior to ADP addition by electrode aggregometry assay; method in brief: as §1

Row | inhibition [1] [%] | inhibition [2] [%] | inhibition [3] [%] | SMILES
1 | 61.8 | 38.2 | 37 | CCOC(=O)c1cc(NC(=O)c2cc(NC(=O)c3cc(NC(=O)c4c(-c5ccccc5)noc4C)cn3C)cn2C)cn1C
2 | 41.1 | 22.8 | 4.75 | O=C(CCCCCCCC(=O)Nc1ccc2[nH]c3ccccc3c(=O)c2c1)Nc1ccc2[nH]c3ccccc3c(=O)c2c1
3 | 57.8 | 33.6 | 22.3 | O=C(CCC(=O)Nc1ccc2[nH]c3ccccc3c(=O)c2c1)Nc1ccc2[nH]c3ccccc3c(=O)c2c1
